# From PubChem
# Sampled rows, rich in hits. Any-hit rate of the full collection: about 2.2%.
# PPC-1+TRAIL kill: compounds killing PPC-1 cancer cells with TRAIL present, primary screen, TRAIL potentiator project, ATPLite luminescence, uHTS; 0.41% of 220,000 active; PPC-1 cells + TRAIL, ATPLite viability luminescence; cell killing (% activity), % at 4 µM or 5 µM;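 active = cell killing above 50% in the first pass at 4 µM, then a duplicate retest at 5 µM averaging 50% or more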;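 also: plate controls were cells with TRAIL plus DMSO for no effect and medium-only wells lacking cells for full effect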
# TRAIL sens C8: viability loss with TRAIL in NB7+C8 cells, primary screen, TRAIL sensitizer project, cell-based, ATPlite luminescence; inhibition (viability loss, TRAIL sensitization), % at 10 µM; AID 624354, 2012; 1% of 360,000 active;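 active = compounds causing at least 50% loss of cell viability in the single-dose screen, relative to plate controls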
# NF-kB neuron act: activators of NF-kB expression in neurons, primary screen, cell-based, HTS. human neuronal cells, NF-kB reporter expression; hits give high values. fold change at 12.5 µM. 1.6% of 190,000 active. AID 1239, 2008; in the data active = fold change above about 3.3
# APP 5'UTR act: activators of APP 5'UTR luciferase reporter, primary screen, SH-SY5Y cells | SH-SY5Y APP 5'UTR luciferase reporter, luminescence; zero percent = DMSO vehicle wells | AID 1276, 2008 | activation, % at 2 µM | 1% of 190,000 active;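 active = activation above a set limit, based on mean plus 3 SD of controls, cut at about 140% in these data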
# FLuc inh counter: firefly luciferase enzyme inhibitors, primary screen, artefact control for luciferase-based inhibitor screens, biochemical, luminescence, ATPLite | Luciferin 4-monooxygenase (Photinus pyralis), P08659 | 10 min | inhibition, % at 10 µM | 1.5% of 200,000 active | AID 1006, 2008;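 active = inhibition above about 50% when tested at 10 µM, limit read from the data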
# Target sequence (P08659 whole entry, looked up): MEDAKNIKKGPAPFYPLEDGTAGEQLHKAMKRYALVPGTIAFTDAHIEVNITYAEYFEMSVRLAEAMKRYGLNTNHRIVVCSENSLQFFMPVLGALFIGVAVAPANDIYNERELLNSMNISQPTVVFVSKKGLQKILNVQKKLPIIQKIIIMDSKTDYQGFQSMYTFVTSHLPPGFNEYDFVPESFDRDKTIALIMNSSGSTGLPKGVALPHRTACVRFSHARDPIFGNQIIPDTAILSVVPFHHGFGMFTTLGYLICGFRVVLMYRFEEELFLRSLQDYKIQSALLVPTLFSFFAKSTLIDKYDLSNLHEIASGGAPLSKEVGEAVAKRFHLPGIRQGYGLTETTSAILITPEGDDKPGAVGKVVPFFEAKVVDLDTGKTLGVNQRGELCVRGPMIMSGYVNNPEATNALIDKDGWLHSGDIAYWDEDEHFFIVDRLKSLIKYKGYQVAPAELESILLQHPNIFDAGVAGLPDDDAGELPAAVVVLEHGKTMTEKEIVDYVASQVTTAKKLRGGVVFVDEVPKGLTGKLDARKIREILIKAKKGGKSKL
# FLuc stim CS: FLuc activators, initial screening, artefact control for FLuc-dependent activation tests, biochemical, ATPlite luminescence | Luciferin 4-monooxygenase (Photinus pyralis), P08659 | ATPlite luciferase biochemical, 10 min; 0 = ATP-free wells, 1 = DMSO control | activation factor at 10 µM | 200,000 tested, under 10 active | AID 1027, 2008;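 active = luciferase activation factor, scaled between plate controls, of at least 2 with compound at 10 µM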
#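 Assay system: Luciferase/luciferin detection reagent, cell-free biochemical luciferase assay / Read-out: luciferase activation / Benchmarks: No-ATP low control, compound-free enzyme-plus-ATP high control / Medium: PBS buffer for ATP / Detection: luminescence measurement of luciferase light output / Schedule: 10 min at ambient temperature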
# Numbers without * were called inactive; nt = not tested or not shown.
SMILES,PPC-1+TRAIL kill,TRAIL sens C8,NF-kB neuron act,APP 5'UTR act,FLuc inh counter,FLuc stim CS
Cc1ccc(OCCSCc2nnc(NC(=O)Nc3cccc(Cl)c3)s2)cc1,32.1,52.5*,0.96,0.8,-8.1,1.1
O=C(CSC1=NCCS1)N1CCc2ccccc21,-6.2,0.1,3.54*,85.3,15.6,0.8
O=[N+]([O-])c1cc(O)c2ncccc2c1,9.8,nt,5.82*,-29.0,-1.2,1
Cc1ccc(C)c(N=Nc2nc3ccccc3n2C)c1,28.8,48.3,3.94*,161.2*,75.1*,0.2
CC(C)(C)NC(=O)C(c1ccc(C(F)(F)F)cc1)n1c(=O)c(-c2cc3ccccc3[nH]2)nc2ccccc21 (stereo unspecified),nt,0.5,nt,nt,nt,nt
O=[N+]([O-])c1ccc2nc(/C=C/c3ccc(Cl)cc3)[nH]c2c1,10.7,20.7,0.97,135.5*,15.7,0.8
O=C(Nc1cc(S(=O)(=O)N2CCOCC2)ccc1N1CCOCC1)c1ccc([N+](=O)[O-])s1,nt,53.1*,nt,nt,nt,nt
O=c1[nH]c2ccccc2nc1Cc1ccccc1,-10.9,-6.7,0.91,-18.6,0.4,1
CC(/C=N/NC(=O)Cc1cccs1)=C\c1ccco1,-11.6,-1.4,1.61,-2.2,-6.0,1.1
Cc1ccc(CNC(=O)CN2C(=O)C3(OCCCO3)c3ccccc32)cc1,17.5,9.4,0.81,5.8,-3.2,1
CC(=O)c1ccc(NC(=O)Nc2ccncc2)cc1,-1.2,19.4,0.8,19.3,12.3,0.9
CCOc1ccc(-c2noc(-c3cccnc3)n2)cc1OC,13.6,-0.8,1.08,3.9,15.1,0.8
Cc1nn2c(-c3ccc(F)cc3)ccnc2c1Br,nt,-1.8,nt,nt,nt,nt
Cn1cc([N+](=O)[O-])c(C(=O)Nc2ccc(-c3nc4ccccc4[nH]3)cc2)n1,3.7,9.3,9.53*,50.6,20.1,0.8
CC(=O)Nc1cccc(-c2csc(C(C)(O)c3ccc(F)c(F)c3)n2)c1 (stereo unspecified),nt,3.6,nt,nt,nt,nt
Cn1c(NCc2ccc(Cl)cc2)nc2ccccc21,23.1,31.3,0.79,69.6,50.9*,0.5
CCOC(=O)CSc1nc2cc3c(cc2cc1C#N)OCO3,-2.6,-3.7,4.08*,111.8,-7.3,1.1
N#Cc1ccc(OCC(=O)Nc2ccc3[nH]c(=O)[nH]c3c2)cc1,nt,-3.8,nt,nt,nt,nt
O=C(c1ccco1)n1c(=S)nc2ccccn21,16.3,36.4,5.42*,86.6,68.4*,0.3
N#CC1(NC(=O)CN2C(=O)NC3(CCCCCC3)C2=O)CCCCC1,nt,-0.2,nt,nt,nt,nt
Cc1ccc2nc3cc([N+](=O)[O-])cc([N+](=O)[O-])c3cc2c1,nt,36.6,5.3*,-62.5,-4.2,1
Cc1cc(Cn2nc(-c3ccccc3)cc2C(=O)NCC2CC2)on1,nt,-3.7,nt,nt,nt,nt
CN1CCN(Cc2cn[nH]c2-c2ccc(F)cc2F)[C@@H](c2ccccc2)C1,4.7,-1.0,1.44,14.2,-5.1,1.1
O=[N+]([O-])c1ccc(Oc2cccc(F)c2)c2ccncc12,31.0,-5.8,1.14,9.7,0.4,1
CCOC(=O)C1=C(C)N=c2s/c(=C\c3ccc(O)c([N+](=O)[O-])c3)c(=O)n2C1c1ccccc1OC (stereo unspecified),nt,-1.7,nt,nt,nt,nt
SMILES,PPC-1+TRAIL kill,TRAIL sens C8,NF-kB neuron act,APP 5'UTR act,FLuc inh counter,FLuc stim CS
Cc1c(NC(=O)COc2cccc(Br)c2)c(=O)n(-c2ccccc2)n1C,nt,4.6,nt,nt,nt,nt
Cc1cccc(NC(=O)Nc2ccc(Oc3c(F)c(F)c(F)c(F)c3F)cc2)c1,3.7,-24.6,1.5,-11.6,-4.2,1
O=C(Nc1ccccc1NC(=O)c1csnn1)c1csnn1,-13.5,-0.7,1.09,20.9,4.5,1
O=C(Cc1nc2ccccc2[nH]c1=O)c1ccccc1,25.7,41.5,0.97,160.0*,58.0*,0.4
Cc1ccccc1-c1cc2nc(NCCN3CCNC3=O)n(C)c(=O)c2s1,nt,-8.0,nt,nt,nt,nt
Cc1ccc(NC(=O)C2CCCN(c3ncccn3)C2)cc1F (stereo unspecified),19.4,-1.6,3.54*,88.5,4.5,1
O=C(c1cc(-c2cccc(O)c2)on1)N1CCCCC1,8.0,22.6,6.02*,196.2*,43.2,0.6
O=[N+]([O-])c1cccc(-c2ccc(C(=S)N3CCOCC3)o2)c1,27.6,36.9,4.78*,161.6*,40.1,0.6
Cc1cccc(C)c1NC(=O)CNC(=O)c1ccccc1OCc1ccccc1,nt,-9.4,nt,nt,nt,nt
O=c1c2ccccc2cnn1-c1ccc(Cl)nn1,17.6,0.4,1.45,7.9,5.7,0.9
COc1ccc(/C=N/N2C(=O)c3ccccc3C2=O)cc1,0.7,-7.9,1.33,1.8,74.0*,0.3
CCOC(=O)c1cccc(NC(=O)c2cc3ccccc3o2)c1,nt,34.0,nt,nt,nt,nt
Cc1cc(-c2n[nH]c(=S)o2)c(C)n1-c1ccccc1,-17.1,nt,1.26,45.4,67.4*,0.3
O=C(NCCNC(=O)c1cc(Cl)ccc1Cl)c1ccccn1,nt,-10.6,nt,nt,nt,nt
O=S(=O)(c1cccnc1)N1CCCC(Nc2ccc(F)c(F)c2)C1 (stereo unspecified),nt,-4.7,nt,nt,nt,nt
C[C@@H]1CN([C@H](C)CO)C(=O)CCCn2nncc2CO[C@@H]1CN(C)C(=O)C1CC1,nt,-8.4,nt,nt,nt,nt
COC(=O)COc1ccc(C)cc1-n1nc2ccccc2n1,6.3,-21.1,1.09,-0.8,-6.3,1.1
Cc1ccccc1-c1nc2sc3c(c2c(=O)n1N)CCCC3,-1.8,53.8*,1.47,149.8*,6.1,0.9
Cc1ccc(O)c(N/C=C/C(=O)c2ccc(F)cc2)c1,nt,60.2*,nt,nt,nt,nt
Cc1ccc(Nc2nnc(SCC(=O)NCCN3C(=O)CSC3=O)s2)cc1C,48.5,53.0*,1.64,25.8,82.0*,0.2
Nc1cc(=O)[nH]c(SCC(=O)Nc2cccc(S(=O)(=O)N3CCCCC3)c2)n1,nt,-0.4,nt,nt,nt,nt
CCn1nc2cc(C(=O)NCCc3cccs3)ccc2c1OC,24.5,18.7,3.97*,130.7,32.3,0.7
Cc1ccc(NC(=O)C2CCN(c3cnccn3)CC2)cc1,-2.6,-4.6,1.2,1.5,85.2*,0.1
CN(C(=O)CSc1nnc(NC2CCCCC2)s1)C1CCS(=O)(=O)C1 (stereo unspecified),21.2,-5.0,1.31,9.6,-3.3,1
CN=CC1=C(O)c2ccccc2C1=O,-3.7,-11.9,1.16,-4.6,-4.3,1
SMILES,PPC-1+TRAIL kill,TRAIL sens C8,NF-kB neuron act,APP 5'UTR act,FLuc inh counter,FLuc stim CS
Oc1ccccc1OCc1nc2ccccc2s1,44.5,1.3,3.43*,153.9*,17.9,0.8
COc1cc(SC)ccc1C(=O)Nc1ccc(C)cc1C,17.9,20.9,3.98*,116.3,36.3,0.6
O=C(N/N=C/c1ccc([N+](=O)[O-])cc1)c1cc(C2CC2)[nH]n1,nt,7.8,nt,nt,nt,nt
COC(=O)c1sccc1N/N=C/c1cccc(Oc2ccccc2)c1,25.5,7.1,0.93,176.1*,13.4,0.9
Cc1ccc(C2=NN=C(NC(=O)C(F)(F)F)SC2)cc1,20.0,7.7,4.28*,47.5,33.5,0.7
Clc1ccc(Cn2ncc3c(N4CCN(c5ccccc5)CC4)ncnc32)cc1,nt,73.5*,nt,nt,nt,nt
Cc1ccc(S(=O)(=O)N2CCN(C(=O)N3CCOCC3)C2C(C)C)cc1 (stereo unspecified),-6.7,1.1,1.01,0.7,-5.4,1.1
